High-throughput results: PubChem BioAssay, several laboratories
Lmaj promast: Leishmania major promastigote growth inhibition, primary screen | Leishmania major promastigotes, resazurin fluorescence viability | inhibition, % at 10 µM | 9% of 200,000 active; in the data active = inhibition above about 50%;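 note: promastigotes grown with compound for 44 hours at 28 °C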
Cl transport mod: KCC2 cotransporter modulators, thallium flux, primary screen, cell-based, HEK293 KCC2, FluoZin-2 fluorescence, MLSMR. Solute carrier family 12 member 5 (Homo sapiens), Q9H2X9. KCC2 cells, thallium flux FluoZin-2 fluorescence. B-score of Tl+ flux slope (higher = more flux/activation; lower = inhibition) at 10 µM. 2.2% of 190,000 active. AID 1456, 2008;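 active = thallium flux slope and its plate-corrected score both differing from the plate sample mean at a set confidence after two filtering rounds, in either direction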;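 note: slope of fluorescence scaled to starting intensity during 10 to 20 s after thallium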
ROMK mod: ROMK potassium channel modulators, primary screen, cell-based, thallium flux, MLSMR library; ATP-sensitive inward rectifier potassium channel 1 (Homo sapiens), P48048; Tet-inducible ROMK, thallium flux fluorescence; actives lie on both sides; B-score at 10 µM; 2% of 130,000 active; AID 1918, 2009;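 active = signal ratio slope over the read window, or its plate-corrected B-score, at least 3 SD from the plate mean, either direction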;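 note: B-score of the F/F0 ratio slope over 7 to 12 s after thallium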
Target sequence (P48048 whole entry, looked up): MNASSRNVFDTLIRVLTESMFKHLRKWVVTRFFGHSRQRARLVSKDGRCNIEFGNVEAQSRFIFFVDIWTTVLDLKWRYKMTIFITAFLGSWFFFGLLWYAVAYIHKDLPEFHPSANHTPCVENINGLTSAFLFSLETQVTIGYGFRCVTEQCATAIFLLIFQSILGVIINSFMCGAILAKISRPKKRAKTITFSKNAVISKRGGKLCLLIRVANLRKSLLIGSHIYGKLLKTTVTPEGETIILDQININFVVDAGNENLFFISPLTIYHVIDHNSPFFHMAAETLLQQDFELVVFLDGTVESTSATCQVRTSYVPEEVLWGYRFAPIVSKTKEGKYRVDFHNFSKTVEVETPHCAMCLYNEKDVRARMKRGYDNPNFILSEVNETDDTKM
Diaph inh CS: diaphorase inhibitors and chemical oxidizers, primary screen, counter-screen for diaphorase-coupled primary assays, biochemical, uHTS, resorufin fluorescence; 0.69% of 190,000 active; inhibition, % at 20 µM; diaphorase resazurin-to-resorufin fluorescence, NADH, 16 min; bacterial (C. kluyveri) enzyme, not human;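 active = primary screen inhibition at 20 µM above a set limit, cut at about 50% in these data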;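 note: plate controls were DMSO with full reaction for no effect and wells lacking NADH for full effect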
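Test system: bacterial diaphorase enzyme (C. kluyveri); Quantity: 0.14 U/mL diaphorase, enzyme working solution; Times: reaction incubation of 16 min at room temperature; Measured by: fluorescence of resorufin formed from resazurin, Ex 544/Em 590 nm; Benchmarks: positive control minus NADH, DMSO neutral control.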
Diaphorase act: compounds boosting diaphorase resazurin reduction – biochemical, uHTS, resorufin fluorescence, counter-screen for diaphorase-coupled primary assays, primary screen; 0.005% of 190,000 active; Diaphorase/resazurin coupled assay, 16 min; hits give high values; 1 = vehicle wells, 0 = NADH-free wells; activation factor at 20 µM;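 active = diaphorase activity raised at least twofold by the compound at 20 µM; inactive = activation factor below 2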
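Test system: Clostridium kluyveri diaphorase, purified enzyme; input: enzyme 0.07 U/mL final; buffer or medium: 50 mM HEPES pH 7.4 with 4.542 mM MgCl2, 0.005% Tween 20; also added: 0.114 mM NADH and 0.1 mM resazurin, final amounts; schedule: 16 min enzyme reaction, ambient temperature; technique: fluorescence of resorufin, 544 nm excitation, 590 nm emission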
WT yeast gro inh: growth inhibition of WT strain, primary screen, mitochondrial fusion inhibitor project, WT and mutant strains, chemical genetic | inhibition, % at 10 µM | AID 1362, 2008 | 2.1% of 190,000 active | mitochondrial fusion phenotypic screen; in the data active = inhibition above about 58%; tested in S. cerevisiae
* = called active by the depositor; / = no result shown. Compounds with a hit are over-represented: about 12% of the library has one in this group of screens.

SMILES	Lmaj promast	Cl transport mod	ROMK mod	Diaph inh CS	Diaphorase act	WT yeast gro inh
CCc1ccc(NC(=O)Cc2ccc(-n3cccc3)cc2)cc1	86*	-1.3	0.89	2	1	2
Cn1c(=NC(=O)c2ccc(S(=O)(=O)N3CCCc4ccccc43)cc2)sc2cc(S(C)(=O)=O)ccc21	99*	-0.7	-0.057	11	0.9	-10
Cc1ccc(N2C(=O)CC(N3CCN(C4CCc5ccccc5C4)CC3)C2=O)cc1 (configuration not stated)	87*	0.18	-1.3	6	0.9	1
COc1cc2c(cc1NC(=O)CN1CCN(S(=O)(=O)c3ccc(C)cc3)CC1)oc1ccccc12	32	-0.38	0.11	11	0.9	9
CC1=C(C(=O)NC(C)CCc2ccccc2)C2(CCC(C)CC2)OC1=O (configuration not stated)	12	-2.5	/	14	0.9	2
CCc1ccc(NC(=S)N(CCN2CCCCC2)Cc2ccco2)cc1	95*	0.098	-1.1	10	0.9	5
CC(c1c(O)c2ccccc2[nH]c1=O)C1(C)CCC(O)C(C)(C)O1 (configuration not stated)	19	-0.17	/	5	1	0
Cc1ccc(S(=O)(=O)N2CCN(C(=O)Cc3ccc4c(c3)OCCO4)CC2)cc1C	-5	0.08	-2.4	6	0.9	4
Nc1ccc(C23CC4CC(CC(CO)(C4)C2)C3)cc1	-4	-1.2	/	16	0.8	-25
Cc1cccc(-n2c(=S)[nH]c3nc4c(cc3c2=O)COC(C)(C)C4)c1	/	-0.038	/	/	/	/
CC1CCc2sc(C(=O)OCC(=O)NC(C)C)cc2C1 (configuration not stated)	3	-0.83	0.29	3	1	7
CCOC(=O)C1CCN(CC(O)COCc2ccc3c(c2)OCO3)CC1 (configuration not stated)	86*	0.0024	0.5	4	1	-4
CCOc1ccccc1N=C1SC(CC(=O)Nc2ccc(OC)cc2OC)C(=O)N1CCC1=CCCCC1 (configuration not stated)	80*	0.17	0.0017	25	0.7	17
CC(=O)Nc1nc(-c2cccs2)cs1	0	0.16	/	1	1	12
CN1CCN(NC(=O)c2cn(-c3ccccc3)nc2-c2cccc(Br)c2)CC1	35	-0.14	-0.36	3	1	-12
CNC(=S)N(Cc1ccc2c(c1)OCO2)C1CC(=O)N(c2ccc(F)cc2)C1=O (configuration not stated)	-5	/	/	18	0.8	-9
CCOC(=O)C1=C(C)C2C3C(=O)N(c4ccc(C)cc4C)C(=O)C3C1(C)C1C(=O)N(c3ccc(C)cc3C)C(=O)C21 (configuration not stated)	74*	0.39	-0.35	17	0.8	-1
Cc1[nH]c2ccc(F)cc2c1CCN(Cc1ccncc1)C(=S)Nc1ccc(F)cc1	99*	-0.58	-0.19	-3	1	-36
CCS(=O)(=O)N1CCN(C2CCC(C)CC2)CC1 (configuration not stated)	90*	0.87	/	22	0.8	-3
Cc1cc(=O)oc2cc(OCC(=O)OCC(=O)NCCc3ccccc3)ccc12	-5	-0.66	-0.84	0	1	-4
Cc1c(NC(=O)COC(=O)c2ccc(S(=O)(=O)N3CCOCC3)cc2)c(=O)n(-c2ccccc2)n1C	-6	0.61	-1.1	-1	1	-9
Clc1cccc(Cl)c1Cn1c(-c2cccnc2Cl)nc2ccccc21	76*	-0.51	1.6	6	0.9	4
COc1ccc(-c2cc(C(F)(F)F)nc(S(=O)(=O)CCCC(=O)Nc3cccnc3Cl)n2)cc1OC	82*	/	-0.43	-7	1.1	-21
COc1cc2c(C#N)c(N3CCN(C)CC3)nc(N)c2c(N)n1	100*	0.28	/	36	0.6	23
CCOc1ccc(OC(=O)C(CCS(C)(=O)=O)N2C(=O)c3ccccc3C2=O)cc1 (configuration not stated)	72*	-0.5	0.11	13	0.9	7
COc1ccc(-n2ncc(Cl)c(Cl)c2=O)cc1	82*	-0.41	0.0015	3	1	-7
